Assay results published in ChEMBL document CHEMBL5038583, “Highly Potent and Selective Butyrylcholinesterase Inhibitors for Cognitive Improvement and Neuroprotection” (J Med Chem, 2021).

Assays:
[1] = molecular target: Cholinesterase (Equus caballus, UniProt P81908); experiment: Inhibition of equine serum BChE using butyrylthiocholine iodide as substrate preincubated for 5 mins followed by substrate addition and measured after 2 mins by DTNB-reagent based Ellman's method
[2] = molecular target: Cholinesterase (Homo sapiens, UniProt P06276); experiment: Inhibition of human serum BChE using butyrylthiocholine iodide as substrate preincubated for 20 mins followed by substrate addition and measured after 2 mins by DTNB-reagent based Ellman's method
Procedure, shortened: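 hBChE at 0.015 units/mL with DTNB in phosphate buffer pH 8.0, preincubated 20 min at room temperature with at least six concentrations (10⁻⁴−10⁻⁹). Butyrylthiocholine iodide (0.075 M solution) added; A412 read after 2 min at 25 °C. IC50 from % activity vs log concentration; triplicates in at least three runs.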

[3] = molecular target: Cholinesterase (Equus caballus) (UniProt P81908); experiment: Inhibition of equine serum BChE at 10 uM using butyrylthiocholine iodide as substrate preincubated for 5 mins followed by substrate addition and measured after 2 mins by DTNB-reagent based Ellman's method relative to control; conditions: time 7.0 min
Procedure, shortened: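 Ellman method with equine BChE at 2.5 units/mL in pH 8.0 phosphate buffer with DTNB. Preincubation 5 min at room temperature, then butyrylthiocholine iodide (0.075 M solution) added; absorbance at 412 nm after 2 min. Ethanol sample gives 100% activity. Triplicates, at least three runs.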

Cholinesterase (Homo sapiens, UniProt P06276), sequence (P06276 whole entry): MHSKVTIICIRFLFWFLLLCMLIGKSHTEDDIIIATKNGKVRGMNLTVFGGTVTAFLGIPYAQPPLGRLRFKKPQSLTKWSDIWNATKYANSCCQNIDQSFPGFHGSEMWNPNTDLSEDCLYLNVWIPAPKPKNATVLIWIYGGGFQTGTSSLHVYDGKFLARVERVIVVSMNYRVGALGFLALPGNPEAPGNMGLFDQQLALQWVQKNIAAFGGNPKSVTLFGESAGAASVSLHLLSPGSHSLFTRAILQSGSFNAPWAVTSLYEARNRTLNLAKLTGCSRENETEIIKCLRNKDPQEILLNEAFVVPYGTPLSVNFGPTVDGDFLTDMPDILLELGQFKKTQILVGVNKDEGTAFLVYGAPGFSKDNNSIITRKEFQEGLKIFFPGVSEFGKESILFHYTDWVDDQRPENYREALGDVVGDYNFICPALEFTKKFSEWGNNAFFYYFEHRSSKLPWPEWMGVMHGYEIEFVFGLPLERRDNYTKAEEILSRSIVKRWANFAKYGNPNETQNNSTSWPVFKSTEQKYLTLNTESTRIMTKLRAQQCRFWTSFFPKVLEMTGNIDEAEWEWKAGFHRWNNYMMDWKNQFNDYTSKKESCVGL
Cholinesterase (Equus caballus), sequence (P81908 whole entry): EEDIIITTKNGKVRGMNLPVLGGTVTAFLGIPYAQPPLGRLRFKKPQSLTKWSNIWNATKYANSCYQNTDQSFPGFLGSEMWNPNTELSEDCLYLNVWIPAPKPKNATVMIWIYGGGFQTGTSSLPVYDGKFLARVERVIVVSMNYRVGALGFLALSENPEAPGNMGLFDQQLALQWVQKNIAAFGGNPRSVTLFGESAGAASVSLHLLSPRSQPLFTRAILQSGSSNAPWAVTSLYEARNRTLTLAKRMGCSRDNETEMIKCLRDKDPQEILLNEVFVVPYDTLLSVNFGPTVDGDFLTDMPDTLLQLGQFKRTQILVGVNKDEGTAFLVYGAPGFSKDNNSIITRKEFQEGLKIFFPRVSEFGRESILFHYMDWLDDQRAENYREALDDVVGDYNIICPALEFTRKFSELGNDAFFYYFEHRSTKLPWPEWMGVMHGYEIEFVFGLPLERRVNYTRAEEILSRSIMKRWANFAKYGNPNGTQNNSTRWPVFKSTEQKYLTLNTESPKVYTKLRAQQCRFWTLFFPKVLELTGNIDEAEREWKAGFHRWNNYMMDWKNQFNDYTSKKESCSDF
Cholinesterase (Equus caballus, UniProt P81908), sequence (P81908 whole entry): as above

SMILES: Nc1nonc1-c1nc2ccccc2n1CCC(=O)Nc1ccc2ncccc2c1
- IC50 [1]: 253 nM

SMILES: COC(=O)c1ccc(NC(=O)Cn2c(-c3nonc3N)nc3ccccc32)cc1
- IC50 [1]: 5380 nM

SMILES: Nc1nonc1-c1nc2ccccc2n1CC(=O)Nc1ccnc2ccccc12
- IC50 [1]: 51 nM
- IC50 [2]: 212 nM

SMILES: Nc1nonc1-c1nc2ccccc2n1CC(=O)Nc1ccccc1
- IC50 [1]: 2960 nM

SMILES: Nc1nonc1-c1nc2ccccc2n1CC(=O)Nc1cccc(F)c1F
- IC50 [1]: 270 nM

SMILES: Nc1nonc1-c1nc2ccccc2n1CC(=O)Nc1ccccc1F
- IC50 [1]: 124 nM

SMILES: Nc1nonc1-c1nc2ccccc2n1CC(=O)Nc1cccc(F)c1
- IC50 [1]: 1040 nM

SMILES: COc1ccc(NC(=O)Cn2c(-c3nonc3N)nc3ccccc32)cc1
- inhibition [3]: < 50%

SMILES: Nc1nonc1-c1nc2ccccc2n1CC(=O)Nc1ccc2ccccc2c1
- IC50 [1]: 352000 nM

SMILES: Nc1nonc1-c1nc2ccccc2n1CC(=O)Nc1ccc(-c2ccccc2)cc1
- inhibition [3]: < 50%

SMILES: COC(=O)c1cccc(NC(=O)Cn2c(-c3nonc3N)nc3ccccc32)c1
- IC50 [1]: 27 nM
- IC50 [2]: 180 nM

SMILES: Cc1ccc(NC(=O)Cn2c(-c3nonc3N)nc3ccccc32)cc1
- IC50 [1]: 10300 nM

SMILES: Cc1cc2nc(-c3nonc3N)n(CC(=O)Nc3ccc4ncccc4c3)c2cc1C
- IC50 [1]: 11300 nM

SMILES: COc1cccc(NC(=O)Cn2c(-c3nonc3N)nc3ccccc32)c1
- IC50 [1]: 1710 nM

SMILES: Nc1nonc1-c1nc2ccccc2n1CC(=O)Nc1cccc2ncccc12
- IC50 [1]: 920 nM

SMILES: O=C(Cn1c(-c2ccccc2[N+](=O)[O-])nc2ccccc21)Nc1ccc2ncccc2c1
- inhibition [3]: < 50%

SMILES: CC(=O)c1cccc(NC(=O)Cn2c(-c3nonc3N)nc3ccccc32)c1
- IC50 [1]: 191 nM

SMILES: Nc1nonc1-c1nc2ccccc2n1CC(=O)Nc1ccc(Cl)cc1
- inhibition [3]: < 50%

SMILES: CC(=O)c1ccc(NC(=O)Cn2c(-c3nonc3N)nc3ccccc32)cc1
- IC50 [1]: 2270 nM

SMILES: Nc1nonc1-c1nc2ccccc2n1CC(=O)Nc1ccccc1Cl
- IC50 [1]: 2730 nM

SMILES: Nc1nonc1-c1nc2ccccc2n1CC(=O)Nc1ccc([N+](=O)[O-])cc1
- IC50 [1]: 30 nM
- IC50 [2]: 80 nM
